Test results as given in ChEMBL document CHEMBL1926569, “Novel (E)-1-(4-methyl-2-(alkylamino)thiazol-5-yl)-3-arylprop-2-en-1-ones as potent antimicrobial agents” (2011).
Converted amounts (≈) assume the structure as drawn.

Assays:
Candida albicans [1] = assay: Ratio of ketoconazole to compound for Candida albicans isolated from human; type: functional
Candida albicans [2] = assay: Antifungal activity against Candida albicans isolated from human after 72 hrs by serial dilution technique; type: functional
Summary of the method: (§1)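 Modified microdilution in 96-well plates. Fungi were kept on malt agar at 4 °C. Spores were washed off in sterile 0.85% saline with 0.1% Tween 80. Compounds were dissolved at 1 mg/ml in 5% DMSO with 0.1% Tween 80 and added to malt broth with inoculum. Plates were shaken at 160 rpm for 72 h at 28 °C. Duplicate, repeated three times.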

Listeria monocytogenes [3] = assay: Antibacterial activity against Listeria monocytogenes NCTC 7973 incubated for 24 hrs followed by serial sub-cultivation for 24 hrs by microdilution; type: functional; details: NCTC 7973, 24 h
Summary of the method: (§2)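 MBC: after the 24 h LB broth microdilution (1.0 × 10⁴ CFU per well, 160 rpm), wells were serially sub-cultured into fresh broth plates and incubated a further 24 h. MBC is the lowest concentration with no visible growth, taken as 99.5% killing of the original inoculum. Duplicate, repeated three times.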

Aspergillus ochraceus [4] = assay: Ratio of ketoconazole to compound for Aspergillus ochraceus ATCC 12066; type: functional
Aspergillus niger [5] = assay: Ratio of bifonazole to compound for Aspergillus niger ATCC 6275; type: functional
Trichoderma viride [6] = assay: Antifungal activity against Trichoderma viride IAM 5061 after 72 hrs by serial dilution technique; type: functional; details: IAM 5061, 72 h; summary of the method: as §1
Pseudomonas aeruginosa [7] = assay: Antibacterial activity against Pseudomonas aeruginosa ATCC 27853 after 24 hrs by microdilution method; type: functional; details: ATCC 27853, 24 h
Summary of the method: (§3)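 Broth microdilution in 96-well plates. Bacterial suspensions were adjusted in sterile saline to 1.0 × 10⁵ CFU/ml, prepared daily and kept at 4 °C. Compound was added to LB broth with 1.0 × 10⁴ CFU per well and shaken at 160 rpm for 24 h at […] (so in the source). MIC is the lowest concentration with no visible growth under a binocular microscope. OD655 was also read. Duplicate, repeated three times.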

Candida albicans [8] = assay: Antifungal activity against Candida albicans isolated from human incubated for 72 hrs followed by serial sub-cultivation for 72 hrs by serial dilution technique; type: functional
Summary of the method: (§4)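 MFC: material from 72 h malt broth microdilution wells was serially sub-cultured into fresh broth plates and incubated a further 72 h at 28 °C. Fungicidal concentration is taken from growth after sub-culture. Duplicate, repeated three times.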

Trichoderma viride [9] = assay: Ratio of bifonazole to compound for Trichoderma viride IAM 5061; type: functional
Aspergillus flavus [10] = assay: Antifungal activity against Aspergillus flavus ATCC 9643 after 72 hrs by serial dilution technique; type: functional; details: ATCC 9643, 72 h; summary of the method: as §1
Aspergillus ochraceus [11] = assay: Antifungal activity against Aspergillus ochraceus ATCC 12066 incubated for 72 hrs followed by serial sub-cultivation for 72 hrs by serial dilution technique; type: functional; details: ATCC 12066, 72 h; summary of the method: as §4
Aspergillus ochraceus [12] = assay: Antifungal activity against Aspergillus ochraceus ATCC 12066 after 72 hrs by serial dilution technique; type: functional; details: ATCC 12066, 72 h; summary of the method: as §1
Talaromyces funiculosus [13] = assay: Antifungal activity against Penicillium funiculosum ATCC 36839 after 72 hrs by serial dilution technique; type: functional; details: ATCC 36839, 72 h; summary of the method: as §1
Pseudomonas aeruginosa [14] = assay: Ratio of ampicillin MIC to compound MIC for Pseudomonas aeruginosa ATCC 27853; type: functional
Micrococcus flavus [15] = assay: Antibacterial activity against Micrococcus flavus ATCC 10240 after 24 hrs by microdilution method; type: functional; details: ATCC 10240, 24 h; summary of the method: as §3
Bacillus cereus [16] = assay: Antibacterial activity against clinical isolate of Bacillus cereus incubated for 24 hrs followed by serial sub-cultivation for 24 hrs by microdilution; type: functional; summary of the method: as §2
Staphylococcus aureus [17] = assay: Antibacterial activity against Staphylococcus aureus ATCC 6538 after 24 hrs by microdilution method; type: functional; details: ATCC 6538, 24 h; summary of the method: as §3
Micrococcus flavus [18] = assay: Antibacterial activity against Micrococcus flavus ATCC 10240 incubated for 24 hrs followed by serial sub-cultivation for 24 hrs by microdilution; type: functional; details: ATCC 10240, 24 h; summary of the method: as §2
Aspergillus ochraceus [19] = assay: Antifungal activity against Aspergillus ochraceus after 72 hrs by serial dilution technique
Enterococcus faecalis [20] = assay: Antibacterial activity against Enterococcus faecalis isolated from human incubated for 24 hrs followed by serial sub-cultivation for 24 hrs by microdilution; type: functional; summary of the method: as §2
Aspergillus flavus [21] = assay: Antifungal activity against Aspergillus flavus ATCC 9643 incubated for 72 hrs followed by serial sub-cultivation for 72 hrs by serial dilution technique; type: functional; details: ATCC 9643, 72 h; summary of the method: as §4
Staphylococcus aureus [22] = assay: Antibacterial activity against Staphylococcus aureus ATCC 6538 incubated for 24 hrs followed by serial sub-cultivation for 24 hrs by microdilution method; type: functional; details: ATCC 6538, 24 h; summary of the method: as §2
Aspergillus ochraceus [23] = assay: Ratio of bifonazole to compound for Aspergillus ochraceus ATCC 12066; type: functional
Listeria monocytogenes [24] = assay: Antibacterial activity against Listeria monocytogenes NCTC 7973 after 24 hrs by microdilution method; type: functional; details: NCTC 7973, 24 h; summary of the method: as §3
Penicillium ochrochloron [25] = assay: Antifungal activity against Penicillium ochrochloron ATCC 9112 after 72 hrs by serial dilution technique; type: functional; details: ATCC 9112, 72 h; summary of the method: as §1
Pseudomonas aeruginosa [26] = assay: Antibacterial activity against Pseudomonas aeruginosa ATCC 27853 incubated for 24 hrs followed by serial sub-cultivation for 24 hrs by microdilution; type: functional; details: ATCC 27853, 24 h; summary of the method: as §2
Talaromyces funiculosus [27] = assay: Antifungal activity against Penicillium funiculosum ATCC 36839 incubated for 72 hrs followed by serial sub-cultivation for 72 hrs by serial dilution technique; type: functional; details: ATCC 36839, 72 h; summary of the method: as §4
Escherichia coli [28] = assay: Antibacterial activity against Escherichia coli ATCC 35210 after 24 hrs by microdilution method; type: functional; details: ATCC 35210, 24 h; summary of the method: as §3
Aspergillus niger [29] = assay: Antifungal activity against Aspergillus niger ATCC 6275 after 72 hrs by serial dilution technique; type: functional; details: ATCC 6275, 72 h; summary of the method: as §1
Penicillium ochrochloron [30] = assay: Ratio of bifonazole to compound for Penicillium ochrochloron ATCC 9112; type: functional
Enterococcus faecalis [31] = assay: Antibacterial activity against Enterococcus faecalis isolated from human after 24 hrs by microdilution method; type: functional; summary of the method: as §3
Aspergillus niger [32] = assay: Antifungal activity against Aspergillus niger ATCC 6275 incubated for 72 hrs followed by serial sub-cultivation for 72 hrs by serial dilution technique; type: functional; details: ATCC 6275, 72 h; summary of the method: as §4
Bacillus cereus [33] = assay: Antibacterial activity against clinical isolate of Bacillus cereus after 24 hrs by microdilution method; type: functional; summary of the method: as §3
Aspergillus fumigatus [34] = assay: Ratio of ketoconazole to compound for Aspergillus fumigatus isolated from human; type: functional
Penicillium ochrochloron [35] = assay: Antifungal activity against Penicillium ochrochloron ATCC 9112 incubated for 72 hrs followed by serial sub-cultivation for 72 hrs by serial dilution technique; type: functional; details: ATCC 9112, 72 h; summary of the method: as §4
Aspergillus fumigatus [36] = assay: Antifungal activity against Aspergillus fumigatus isolated from human incubated for 72 hrs followed by serial sub-cultivation for 72 hrs by serial dilution technique; type: functional; summary of the method: as §4
Salmonella typhimurium [37] = assay: Antibacterial activity against Salmonella Typhimurium ATCC 13311 after 24 hrs by microdilution method; type: functional, Salmonella enterica subsp. enterica serovar Typhimurium; details: Salmonella enterica, ATCC 13311, 24 h; summary of the method: as §3
Penicillium ochrochloron [38] = assay: Ratio of ketoconazole to compound for Penicillium ochrochloron ATCC 9112; type: functional
Escherichia coli [39] = assay: Antibacterial activity against Escherichia coli ATCC 35210 incubated for 24 hrs followed by serial sub-cultivation for 24 hrs by microdilution; type: functional; details: ATCC 35210, 24 h; summary of the method: as §2
Candida albicans [40] = assay: Ratio of bifonazole to compound for Candida albicans isolated from human; type: functional
Salmonella typhimurium [41] = assay: Antibacterial activity against Salmonella Typhimurium ATCC 13311 incubated for 24 hrs followed by serial sub-cultivation for 24 hrs by microdilution; type: functional, Salmonella enterica subsp. enterica serovar Typhimurium; details: Salmonella enterica, ATCC 13311, 24 h; summary of the method: as §2
Talaromyces funiculosus [42] = assay: Ratio of bifonazole to compound for Penicillium funiculosum ATCC 36839; type: functional
Trichoderma viride [43] = assay: Antifungal activity against Trichoderma viride IAM 5061 incubated for 72 hrs followed by serial sub-cultivation for 72 hrs by serial dilution technique; type: functional; details: IAM 5061, 72 h; summary of the method: as §4

SMILES: CCNc1nc(C)c(C(=O)/C=C/c2ccccc2Cl)s1
- Ratio (Candida albicans [1]): 10
- MIC (Candida albicans [2]): 32.7 µM (≈ 10 µg/mL)
- MBC (Listeria monocytogenes [3]): 114 µM (≈ 35.1 µg/mL)
- Ratio (Aspergillus ochraceus [4]): 10
- Ratio (Aspergillus niger [5]): 10
- MIC (Trichoderma viride [6]): 32.7 µM (≈ 10 µg/mL)
- MIC (Pseudomonas aeruginosa [7]): 48.9 µM (≈ 15 µg/mL)
- MFC (Candida albicans [8]): 65.3 µM (≈ 20 µg/mL)
- Ratio (Trichoderma viride [9]): 10
- MIC (Aspergillus flavus [10]): 49 µM (≈ 15 µg/mL)
- MFC (Aspergillus ochraceus [11]): 49 µM (≈ 15 µg/mL)
- MIC (Aspergillus ochraceus [12]): 32.7 µM (≈ 10 µg/mL)
- MIC (Talaromyces funiculosus [13]): 32.7 µM (≈ 10 µg/mL)
- Ratio (Pseudomonas aeruginosa [14]): 10
- MIC (Micrococcus flavus [15]): 65.3 µM (≈ 20 µg/mL)
- MBC (Bacillus cereus [16]): 65.3 µM (≈ 20 µg/mL)
- MIC (Staphylococcus aureus [17]): 81.7 µM (≈ 25.1 µg/mL)
- MBC (Micrococcus flavus [18]): 98.1 µM (≈ 30.1 µg/mL)
- MIC (Aspergillus ochraceus [19]): 49 µM (≈ 15 µg/mL)
- MBC (Enterococcus faecalis [20]): 61.1 µM (≈ 18.7 µg/mL)
- MFC (Aspergillus flavus [21]): 65.3 µM (≈ 20 µg/mL)
- MBC (Staphylococcus aureus [22]): 98.1 µM (≈ 30.1 µg/mL)
- Ratio (Aspergillus ochraceus [23]): 10
- MIC (Listeria monocytogenes [24]): 98.1 µM (≈ 30.1 µg/mL)
- MIC (Penicillium ochrochloron [25]): 32.7 µM (≈ 10 µg/mL)
- MBC (Pseudomonas aeruginosa [26]): 61.1 µM (≈ 18.7 µg/mL)
- MFC (Talaromyces funiculosus [27]): 65.3 µM (≈ 20 µg/mL)
- MIC (Escherichia coli [28]): 48.9 µM (≈ 15 µg/mL)
- MIC (Aspergillus niger [29]): 49 µM (≈ 15 µg/mL)
- Ratio (Penicillium ochrochloron [30]): 10
- MIC (Enterococcus faecalis [31]): 48.9 µM (≈ 15 µg/mL)
- MFC (Aspergillus niger [32]): 65.3 µM (≈ 20 µg/mL)
- MIC (Bacillus cereus [33]): 32.7 µM (≈ 10 µg/mL)
- Ratio (Aspergillus fumigatus [34]): 10
- MFC (Penicillium ochrochloron [35]): 65.3 µM (≈ 20 µg/mL)
- MFC (Aspergillus fumigatus [36]): 65.3 µM (≈ 20 µg/mL)
- MIC (Salmonella typhimurium [37]): 48.9 µM (≈ 15 µg/mL)
- Ratio (Penicillium ochrochloron [38]): 10
- MBC (Escherichia coli [39]): 61.1 µM (≈ 18.7 µg/mL)
- Ratio (Candida albicans [40]): 10
- MBC (Salmonella typhimurium [41]): 61.1 µM (≈ 18.7 µg/mL)
- Ratio (Talaromyces funiculosus [42]): 10
- MFC (Trichoderma viride [43]): 65.3 µM (≈ 20 µg/mL)
